Screening data deposited in PubChem BioAssay by several laboratories.
Compounds with a hit are over-represented: about 2.5% of the library has one in this group of screens.
TRPC6 act = mouse TRPC6 channel activation. Q61143. HEK293-TRPC6 membrane potential dye fluorescence; hits give high values. B-score at 10 µM. 310,000 compounds, 0.13% hits;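 active means B-score of the integrated fluorescence ratio above library mean plus 3 SD, and starting fluorescence ratio within library mean plus 5 SD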;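 further: higher score means more depolarization so channel activation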
TRPC6 inhibitor = inhibitors of mouse TRPC6 channel; Q61143; 310,000 compounds, 1.1% hits; HEK293-TRPC6, membrane potential dye, ACh-evoked depolarization; hits give low values; B-score at 10 µM; AID 2553;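 active means B-score under library mean minus 3 SD, initial fluorescence not abnormally high, positive integrated signal ratio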;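 further: B-score derived from integrated fluorescence ratio over the kinetic read; more negative B-score means stronger inhibition of depolarization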
TRPC4 block = TRPC4 (mouse) channel inhibition. Q9QUQ5. HEK293 TRPC4beta/mu-opioid, DAMGO-evoked Fluo4 calcium flux; hits give low values. B-score at 10 µM. 300,000 compounds, 0.39% hits. AID 2247;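 active means B-score over 3 SD under the library average, no early fluorescence shift, positive overall ratio signal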
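Assay system: TRPC4beta/mu-opioid receptor HEK293 cell line; compound dosing: single concentration per test compound; detection: Fluo4 Ca2+ flux fluorescence; evaluation: per-well B score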
TRPC4 act = activators of mouse TRPC4 channel; Q9QUQ5; HEK293 TRPC4beta/mu-opioid, Fluo4 calcium fluorescence; hits give high values; B-score at 10 µM; 310,000 compounds, 0.49% hits;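 active means B-score above 5 SD of library B-scores, and initial fluorescence ratio not above library mean plus 5 SD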;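 further: positive B-score marks a calcium rise read as TRPC4 activation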
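Assay system: HEK293 stable line with TRPC4beta plus mu-opioid receptor; schedule: 45 min room-temperature Fluo4 loading, 110 s read; technique: kinetic Fluo4 calcium fluorescence; evaluation: integrated baseline-normalised fluorescence ratio, converted to per-well B score; controls: buffer (low) and maximal DAMGO (high)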
TRPC4 PAM = allosteric potentiators of mouse TRPC4 channel; Q9QUQ5; HEK293 TRPC4beta/mu-opioid, DAMGO EC20, Fluo-4 Ca2+ flux; hits give high values; B-score at 10 µM; 310,000 compounds, 0.42% hits; AID 2227;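 active means B-score of calcium response area above 5 SD of library B-scores, with initial fluorescence ratio within 5 SD of library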
Pemphigus Ab inh = blocks pemphigus antibody binding to human desmoglein-3 | P32926 | DSG3-coupled beads, scFv-anti-DSG3-GFP binding, flow cytometry; hits give low values | binding (percent of control), % at 10 µM | 310,000 compounds, 0.48% hits;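 active means binding more than 3 SD below its plate's average and above zero; inconclusive means below that plate limit but binding exactly zero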;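 further: hits lower antibody fragment binding to DSG3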
Target sequence (P32926 whole entry, looked up, the tested form may be a part): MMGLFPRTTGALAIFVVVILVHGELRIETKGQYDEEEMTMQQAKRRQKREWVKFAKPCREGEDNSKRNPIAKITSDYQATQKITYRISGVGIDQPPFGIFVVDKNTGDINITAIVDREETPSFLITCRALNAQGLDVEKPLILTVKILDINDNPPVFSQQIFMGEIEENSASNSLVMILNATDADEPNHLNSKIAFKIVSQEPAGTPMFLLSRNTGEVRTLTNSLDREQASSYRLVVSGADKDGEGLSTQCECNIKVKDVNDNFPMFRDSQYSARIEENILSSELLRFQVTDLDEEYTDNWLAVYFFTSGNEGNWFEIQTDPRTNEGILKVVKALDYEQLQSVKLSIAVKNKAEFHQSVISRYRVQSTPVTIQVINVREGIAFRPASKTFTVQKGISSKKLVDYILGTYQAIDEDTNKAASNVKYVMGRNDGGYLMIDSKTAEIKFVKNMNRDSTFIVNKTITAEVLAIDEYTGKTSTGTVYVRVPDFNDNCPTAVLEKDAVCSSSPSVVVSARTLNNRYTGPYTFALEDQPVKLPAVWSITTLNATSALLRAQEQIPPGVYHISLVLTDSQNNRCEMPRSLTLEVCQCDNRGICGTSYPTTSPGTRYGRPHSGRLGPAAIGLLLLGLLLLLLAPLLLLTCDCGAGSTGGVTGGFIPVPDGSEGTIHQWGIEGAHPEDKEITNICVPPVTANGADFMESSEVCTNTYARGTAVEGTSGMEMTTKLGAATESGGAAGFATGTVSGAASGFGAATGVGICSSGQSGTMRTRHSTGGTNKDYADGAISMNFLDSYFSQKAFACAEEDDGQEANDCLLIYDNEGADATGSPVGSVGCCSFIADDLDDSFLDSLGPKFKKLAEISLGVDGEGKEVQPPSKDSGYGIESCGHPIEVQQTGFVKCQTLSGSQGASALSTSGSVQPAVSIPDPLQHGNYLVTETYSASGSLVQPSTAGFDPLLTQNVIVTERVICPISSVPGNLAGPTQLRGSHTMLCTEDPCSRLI
TRPC4 spec 2 = mouse TRPC4 off-target activity of TRPC6 inhibitors, second screen. inhibition, % at 10 µM. AID 2776. HEK293 TRPC4/MOR, membrane potential dye fluorescence; channel activated by saturating DAMGO dose. 920 compounds, 42% hits. shares compounds with TRPC6 inhibitor;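 active means compounds whose fluorescence signal differed from control wells by over 3 SD, either direction, in both duplicate plates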
TRPC4 spec = tests whether TRPC6 inhibitors also affect mouse TRPC4. 920 compounds, 61% hits. activity change, negative = inhibition, % at 10 µM. shares compounds with TRPC6 inhibitor. HEK293 TRPC4/mu-opioid, membrane potential fluorescence. AID 2777;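 active means rise or fall in signal beyond 3 SD of buffer-only wells in both replicate plates, either sign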;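 further: integrated kinetic ratio of fluorescence range over baseline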
HEK293 MPD ctr 2-1 = second check of TRPC6 inhibitor effects in parental HEK293 cells. signal change vs control, % at 10 µM. shares compounds with TRPC6 inhibitor. 920 compounds, 31% hits. AID 2779. parental HEK293 membrane potential dye fluorescence; maximal acetylcholine challenge after compound addition;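 active means membrane potential signal moving either way by over 3 SD of the maximum-effect control, in both duplicate plates, meaning non-specific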
HEK293 MPD ctr-1 = checks TRPC6 inhibitor effects in parental HEK293 cells | shares compounds with TRPC6 inhibitor | parental HEK293 membrane potential dye fluorescence | membrane potential signal change, % at 10 µM | 920 compounds, 60% hits | AID 2780;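 active means membrane potential signal shifting up or down by more than 3 SD of buffer-only wells, on both duplicate plates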
HEK293 MPD ctr-2 = checks TRPC6 modulator effects in parental HEK293 cells | 2,400 compounds, 51% hits | shares compounds with TRPC6 inhibitor | AID 488924 | membrane potential dye fluorescence | membrane potential signal change, % at 10 µM;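 active means membrane potential signal moves up or down beyond 5 SD from buffer-only wells, on both duplicate plates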
HEK293 MPD ctr 2-2 = parental HEK293 nonspecific activity of TRPC6 modulators, second screen; membrane potential dye fluorescence; after compound, maximal acetylcholine stimulation; 2,400 compounds, 14% hits; shares compounds with TRPC6 inhibitor; inhibition, % at 10 µM;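 active means membrane potential signal drops by more than 5 SD from the mean control signal, in both duplicate plates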
TRPC4 ctr mod = selectivity of TRPC6 modulators against mouse TRPC4 | 2,400 compounds, 69% hits | HEK293 TRPC4/mu-opioid, membrane potential fluorescence | shares compounds with TRPC6 inhibitor | percent change from control (negative = decrease, positive = increase), % at 10 µM;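 active means membrane potential signal moved up or down beyond 5 SD of buffer control wells, in both duplicate plates, actives on both sides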
TRPC4/MOR inh 2 = second check of whether TRPC6 modulators also affect mouse TRPC4; shares compounds with TRPC6 inhibitor; HEK293 TRPC4/mu-opioid, membrane potential dye fluorescence; stimulated with maximal-effect DAMGO; inhibition, % at 10 µM; 2,400 compounds, 55% hits; AID 488928;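 active means drop in membrane potential signal beyond 5 SD of the control wells in both duplicate plates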;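 further: TRPC4 counter screen for TRPC6 hits run under conditions tuned for TRPC6 not TRPC4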
TRPC6 inh conf = confirmation of mouse TRPC6 inhibitors; shares compounds with TRPC6 inhibitor; HEK293-TRPC6, membrane potential dye, ACh-evoked depolarization; inhibition, % at 10 µM; 3,300 compounds, 43% hits; AID 488960;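 active means fluorescence ratio falls more than 5 SD below the full-stimulation control mean, in both duplicate runs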;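 further: integrated fluorescence ratio of peak minus minimum over baseline after agonist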
TRPC6 act confirm = confirmation of mouse TRPC6 activators | shares compounds with TRPC6 inhibitor | HEK293-TRPC6 membrane potential dye fluorescence, FDSS | activation, % at 10 µM | 2,800 compounds, 11% hits | AID 488961;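 active means ratio signal rise beyond 5 SD above unstimulated control wells' mean, seen in both duplicate runs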
Numbers stand for hits; - = inactive; ? = inconclusive; . = no result shown; + = active, no number; ! = not active in a repeat.

SMILES	TRPC6 act	TRPC6 inhibitor	TRPC4 block	TRPC4 act	TRPC4 PAM	Pemphigus Ab inh	HEK293 MPD ctr-2	HEK293 MPD ctr 2-2	TRPC4 ctr mod	TRPC4/MOR inh 2	TRPC6 inh conf	TRPC6 act confirm	others
Cc1cc(C(=O)CCC(=O)NC(C)c2ccc(S(N)(=O)=O)cc2)c(C)s1 (configuration not stated)	-	-	-	-	-	-	.	.	.	.	.	.
Cn1c(/C=N/Nc2nc3ccccc3[nH]2)nc2ccccc21	-	-9.7	-	-	-	-	-	-	-10%	-	-	-
OCC[C@@H]1C[C@@H](O)[C@H](O)[C@@]2(Cc3ccccc3CCO2)O1	-	-	-	-	-	-	.	.	.	.	.	.
CC1CC(C)(C)N(C(=O)CN2C(=O)c3ccccc3C2=O)c2ccccc21 (configuration not stated)	-	-5.1	-7	158	-	-	183%	-	42%	-	-	.
CCc1c(C)c(C#N)c2nc3ccccc3n2c1NCCCN(C)C	.	.	.	.	.	-	.	.	.	.	.	.
CCNC(=O)NC(=O)COC(=O)C1CSC2(C)CCC(=O)N12 (configuration not stated)	-	-	-	-	-	-	.	.	.	.	.	.
O=Cc1coc2ccc3ccccc3c2c1=O	-	-	-	-	-	-	.	.	.	.	.	.
CCOC(=O)/C(=C/C=C1\Sc2cc(C)c(C)cc2N1CC)C(C)=O	-	-5	-	-	-	-	+	+	282%	52%	-	.
O=C(NCCc1ccc(Cl)cc1)c1ccc2[nH]c(=O)c(=O)[nH]c2c1	-	-	-	-	-	-	.	.	.	.	.	.
CN(C)CCCN1c2ccccc2Sc2ccc(Cl)cc21	-	-5.64!	-	-	-	-	-	-	7.5%	78.5%	60.5%	-
COc1ccc(C(=O)CC(=O)C(=O)NCCc2cccc(C)c2)cc1	-	-	-	-	-	-	.	.	.	.	.	.
Cc1nc(NC(=O)c2ccc(Br)o2)ccc1Br	-	-	-	-	-	-	.	.	.	.	.	.
COc1ccc(C2/C=C\CN(C(=O)c3ccc(C)cc3)[C@H](Cc3ccccc3)C(=O)N2Cc2ccc(F)cc2)cc1 (some centres not stated)	-	-	-	-	-	-	.	.	.	.	.	.
CC(C)(C)NCc1ccccc1OCc1cccs1	-	-9.8	-7	-	-	-	.	.	.	.	89%	.	TRPC4 spec 2=31%;TRPC4 spec=38%;HEK293 MPD ctr 2-1=-20%;HEK293 MPD ctr-1=21%
OCCCNCc1ccc(N(c2ccccc2)c2ccccc2)cc1	-	-	-	-	-	-	.	.	.	.	.	.
CN(C)CCCOC(=O)C1c2ccccc2Oc2ccccc21	-	-8.5	-	-	-	.	.	.	.	.	63%	.	TRPC4 spec 2=-;TRPC4 spec=7.3%;HEK293 MPD ctr 2-1=28%;HEK293 MPD ctr-1=7.4%
O=C(NC(=S)NCCC1=CCCCC1)c1cncc(Br)c1	-	-	-	-	-	-	.	.	.	.	.	.
Cc1cccc(-c2nc(NCCCN3CCOCC3)c3ccccc3n2)c1	-	-9.6	-	-	-	-	.	.	.	.	79%	-	TRPC4 spec 2=38%;TRPC4 spec=-21%;HEK293 MPD ctr 2-1=-;HEK293 MPD ctr-1=-284%
COc1cc(NC(N)=S)c(OC)cc1Cl	-	-	-	-	-	-	.	.	.	.	.	.
CCOc1ccc(NC2OC(CO)C(O)C(O)C2O)c([N+](=O)[O-])c1 (configuration not stated)	-	-	-	-	-	-	.	.	.	.	.	.
CC1=Nc2ccccc2/C1=C/c1nc(-c2ccc(C)s2)oc1O	-	-	-	-	-	-	.	.	.	.	.	.
COc1ccccc1C(=O)Nc1c2c(nn1-c1ccc(Cl)cc1)CS(=O)(=O)C2	-	-	-	-	-	-	.	.	.	.	.	.
COCCn1c(=N)c(C(=O)NCc2ccco2)cc2c(=O)n3cc(C)ccc3nc21	-	-8.2	.	-	-	-	422%	120%	-74%	40%	50%	-
Cc1cc([N+](=O)[O-])ccc1NC(=O)CN1C2CCC1CC(NC(=O)NC13CC4CC(CC(C4)C1)C3)C2 (configuration not stated)	-	-	-	-	-	-	.	.	.	.	.	.
CC(=O)N=Nc1[nH]c(N)c2ccccc12	-	-	-	-	-	-	.	.	.	.	.	.
SMILES	TRPC6 act	TRPC6 inhibitor	TRPC4 block	TRPC4 act	TRPC4 PAM	Pemphigus Ab inh	HEK293 MPD ctr-2	HEK293 MPD ctr 2-2	TRPC4 ctr mod	TRPC4/MOR inh 2	TRPC6 inh conf	TRPC6 act confirm	others
CCOC(=O)c1cn(C2CC2)c2c(F)c(NCCCN(C)C)c(F)cc2c1=O	-	-7.4	-	-	-	-	.	.	.	.	67%	-	TRPC4 spec 2=-;TRPC4 spec=-23%;HEK293 MPD ctr 2-1=0.0%;HEK293 MPD ctr-1=-436%
CCOC(=O)c1c(N2C(=O)CC(Sc3ccccc3C(=O)O)C2=O)sc2c1CCCC2 (configuration not stated)	18	-	-	-	-	-	147%	-	8.0%	-	-	120%
Nc1nc(N2CCCCC2)nc2ccccc12	-	-11.1	-8	-	-	-	-211.5%	-	-42.0%	92.5%	70.5%	-
CC1CC(OC(=O)C(O)c2ccccc2)CC(C)(C)N1C (configuration not stated)	-	-5.7	-	-	-	.	-	-	8.5%	-	56%	-
S=c1[nH]nc(-c2ccccc2Cl)n1/N=C/C=C/c1ccco1	-	-6	-	-	-	-	-	-	-	-	44%	-
CN(C)CCNc1cc(-c2ccncc2)nc2ccccc12	-	-11	-	-	15	-	-328%	90%	-81%	78%	75%	-
